Assay results from publication PMC9514665 (Neuropharmacology, 2021).
Values joined by “and” are separate entries in the source; they are usually repeats but may differ in a detail not shown here. Equal entries are not always repeated. Where two headings read alike, the source gives them in different places. Marks after values point to notes of the source that are not given here.

Legend:
F1.Scn1a^+/− mice [1] = conditions: 2017, cited from earlier work
[2] = Pharmacokinetic analysis in mouse plasma and brain after i.p. injection; assay type: in vivo
F1.Scn1a^+/− mice [3] = assay: Hyperthermia-induced seizures; assay type: in vivo, mouse
In short: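 Male and female F1.Scn1a+/− mice at P14–16 received i.p. dosing (10 mL/kg; vehicle ethanol:Tween 80:saline 1:1:18). A rectal probe was inserted 15 min before the post-dose time point (30 or 60 min, set by PK), followed by 5-min acclimation. Core temperature was raised 0.5°C every 2 min until first clonic convulsion with loss of posture, or to 42.5°C with a 3-min hold. n = 17–22 per group; logrank Mantel-Cox.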

[4] = assay type: in vivo, mouse; conditions: for Plasma Concentration: 30 min; for Plasma Concentration / concentration at 60 min: F1.Scn1a^+/− mice; for concentration at 60 min: both, F1.Scn1a+/−, mouse, in vivo, Plasma Concentration
Aqueous solubility = assay type: physicochemical
[5] = Oral bioavailability after subchronic oral administration; assay type: in vivo, mouse; conditions: sufficient plasma concentrations not achieved
CB1 receptor [6] = conditions: ref Laprairie et al., 2017; cited from earlier work
[7] = tested on: Genetic Absence Epilepsy Rats from Strasbourg (GAERS); conditions: ref Roebuck et al., 2021, cited from earlier work
wildtype mice = conditions: 10 mg/kg; ref Laprairie et al., 2019; cited from earlier work
[8] = assay type: in vivo, mouse; conditions: 350 mg/kg chow, subchronic oral
F1.Scn1a^+/− mice [9] = assay: Spontaneous seizures and survival; assay type: in vivo, mouse; conditions: 350 mg ABX-1431/kg chow
In short: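 Male and female F1.Scn1a+/− mice had one hyperthermia-induced seizure at P18, then were randomised to untreated or 350 mg/kg medicated chow made from irradiated powdered diet. Continuous 60-h video recording was used to count and score spontaneous GTCS. Treatment continued to P30 for survival. Fisher's exact test covered seizure-free and hindlimb-extension proportions, Mann-Whitney covered frequency, and logrank covered survival.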

[10] = tested on: 2-arachidonoylglycerol (2-AG); assay: Hippocampal 2-AG concentrations after ABX-1431 treatment; assay type: in vivo, mouse; conditions: F1.Scn1a^+/− mice
anandamide (AEA) = assay: Hippocampal anandamide concentrations after ABX-1431 treatment; assay type: in vivo, mouse; conditions: acute i.p. treatment; F1.Scn1a^+/− mice
In short: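 Acute i.p. dosing of F1.Scn1a+/− mice in ethanol:Tween 80:saline (1:1:18), 10 mL/kg. Whole brains were taken 60 min post-dose after hyperthermia testing, by cervical dislocation without anaesthesia, and snap frozen. Hippocampi were Dounce-homogenised and spun at 20,000g for 30 min at 4°C. Supernatant underwent dichloromethane:methanol (2:1)/0.88% KCl liquid-liquid extraction on ice, avoiding plastics. Analysis was by UHPLC-triple quadrupole LC-MS/MS against external calibration curves. 2-AG: Brown-Forsythe ANOVA, Dunnett's T3. Anandamide: Kruskal-Wallis.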

CB1 receptor [11] = assay: Hippocampal CB1 receptor expression by immunoblotting after subchronic treatment; assay type: in vivo, mouse; conditions: subchronic 350 mg ABX-1431/kg chow; F1.Scn1a^+/− mice; p = 0.0077
In short: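 Hippocampi from F1.Scn1a+/− mice, untreated or fed 350 mg/kg chow, were Dounce-homogenised in buffered 0.32 M sucrose. Membranes were isolated by sequential 2,000g and 20,000g spins at 4°C and protein quantified by Bradford. Membrane protein (20 μg) was run on 10% SDS-PAGE and transferred to PVDF. Rabbit anti-CB1 was detected with fluorescent secondaries (1:20,000). Densitometry was normalised to β-tubulin; Student's t-test.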

neuropathic pain model = conditions: combined with the MAGL inhibitor JZL184; ref Slivicki et al., 2018; cited from earlier work
CB1 receptor [12] = conditions: repeated exposure to low doses, ref Ghosh et al., 2013, Kinsey et al.; cited from earlier work
[13] = brain, wildtype mice, 5 mg/kg i.p.
[14] = brain, wildtype mice, 5 mg/kg i.p., converted from ng/mg brain assuming density of 1 g/mL
[15] = plasma, wildtype mice, 5 mg/kg i.p.

C=C(C)[C@@H]1CCC(C)=C[C@H]1c1c(O)cc(CCCCC)cc1O [CBD, cannabidiol]
effective dose in this model (F1.Scn1a^+/− mice [1]; ref Anderson et al., 2020, 2019a, Kaplan et al.): 100 mg/kg

O=[N+]([O-])C[C@@H](c1ccccc1)c1c(-c2ccccc2)[nH]c2ccccc12 [GAT229]
t1/2 [2, 13]: 53 min
tmax [2, 13]: 30 ng/mL
AUC [2, 14]: 85 ^* μg min/mL
Cmax [2, 14]: 888 ± 90 ng/mL
AUC [2, 15]: 74 µg·min/mL
Cmax [2, 15]: 858 ± 167 ng/mL
t1/2 [2, 15]: 45 min
tmax [2, 15]: 30 ng/mL
brain-plasma ([2]; wildtype mice, 5 mg/kg i.p.): 110%
brain-plasma ratio ([2]; wildtype mice, 5 mg/kg i.p.): 1.1
temperature threshold for thermally-induced seizures (GTCS) (F1.Scn1a^+/− mice [3]; 30 mg/kg i.p., vehicle 41.1 ± 0.1°C, p = 0.0152): 41.7 ± 0.2 °C
temperature threshold for thermally-induced seizures (GTCS) (F1.Scn1a^+/− mice [3]; 100 mg/kg i.p., vehicle 41.1 ± 0.1°C, p = 0.0059): 41.8 ± 0.1 °C
Plasma Concentration ([4]; 10 mg/kg i.p.): 900 ± 100 ng/mL
Plasma Concentration ([4]; 30 mg/kg i.p. (suspension)): 2600 ± 500 ng/mL
Plasma Concentration ([4]; 100 mg/kg i.p. (suspension)): 3200 ± 200 ng/mL
Plasma concentrations in experimental animals ([4]; 30 and 100 mg/kg doses): 7.6–9.3 μM and 2.6–3.2 μg/mL
Plasma Concentration of GAT229 ([4]; co-treatment GAT229 + ABX-1431 (30 mg/kg + 10 mg/kg)): 2300 ± 300 ng/mL
aqueous solubility (Aqueous solubility): poor
oral bioavailability [5]: poor
EC50 (CB1 receptor [6]): ~295 nM
association with sedation or catalepsy ([7]; GAERs model): not associated
effect against absence seizures [7]: anticonvulsant effects
effect on locomotor activity (wildtype mice): reduced

O=C(OC(C(F)(F)F)C(F)(F)F)N1CCN(Cc2ccc(C(F)(F)F)cc2N2CCCC2)CC1 [ABX-1431]
AUC ([2]; mouse, in vivo, ip, 5 mg/kg): 29 µg·min/mL
Cmax ([2]; mouse, in vivo, ip, 5 mg/kg): 317 ± 40 ng/mL
brain half-life (in words) ([2]; mouse, in vivo, ip, 5 mg/kg): prolonged
half-life ([2]; mouse, in vivo, ip, 5 mg/kg): 47 min
Cmax ([2]; mouse, in vivo, ip, 5 mg/kg, Cmax): 468 ± 40 ng/mL
temperature threshold for thermally-induced seizures (GTCS) (F1.Scn1a^+/− mice [3]; 10 mg/kg i.p., vehicle 40.6 ± 0.1°C, p = 0.0008): 41.3 ± 0.2 °C
concentration at 60 min ([4]; 3 mg/kg i.p.): 198 ± 31 ng/mL
concentration at 60 min ([4]; 10 mg/kg i.p.): 373 ± 53 ng/mL
concentration at 60 min ([4]; 30 mg/kg i.p.): 883 ± 114 ng/mL
Plasma Concentration [8]: 170 to 394 ng/mL
survival compared with untreated controls (F1.Scn1a^+/− mice [9]; P18 to P30, p = 0.6803): not different
effect on spontaneous seizure (GTCS) frequency (F1.Scn1a^+/− mice [9]; 60-h recording, vs untreated, p = 0.0064): significantly increase
proportion of seizures that progressed to full hindlimb extension (F1.Scn1a^+/− mice [9]; 93/272 seizures, untreated 45/83 (54%), p = 0.0011): 34%
effect on proportion of mice that exhibited seizures (F1.Scn1a^+/− mice [9]; vs untreated, p = 0.6562): did not affect
hippocampal 2-AG concentrations relative to vehicle-treated mice ([10]; acute 10 mg/kg i.p.): 8 fold
hippocampal 2-AG concentrations increase ([10]; acute 30 mg/kg i.p.): 13 fold
hippocampal 2-AG concentrations increase ([10]; subchronic oral (350 mg/kg chow)): 15 fold
effect on hippocampal anandamide concentrations (anandamide (AEA)): not affected
effect on hippocampal CB1 receptor expression (CB1 receptor [11]): significantly lowered

O=[N+]([O-])CC(c1ccccc1)c1c(-c2ccccc2)[nH]c2ccccc12 (stereo not shown) [GAT211]
antinociceptive effect (neuropathic pain model): synergistic

CN1C(=O)CC(=O)N(c2ccccc2)c2cc(Cl)ccc21 [clobazam]
effective dose in this model (F1.Scn1a^+/− mice [1]; ref Anderson et al., 2019a, Hawkins et al.): 1 mg/kg

O=C(Oc1ccc([N+](=O)[O-])cc1)N1CCC(C(O)(c2ccc3c(c2)OCO3)c2ccc3c(c2)OCO3)CC1 [JZL184]
CB1 receptor downregulation and desensitization (CB1 receptor [12]): does not occur
